Laboratory results taken from PMC2922442 (Biochimica et biophysica acta, 2010).
pKd, pKi: −log10 of the molar value. Values joined by “and” are separate entries in the source; they are usually repeats but may differ in a detail not shown here. Identical values can stand only once. Like-named read-outs stand apart in the source and are kept apart here.

Experiments:
wild type cytochrome bo3 [1] = molecular target: T1, wild type cytochrome bo3 (Escherichia coli, UniProt P0ABI8); test: steady state ubiquinol-1 oxidase activity; type: biochemical, E. coli; conditions: for pattern of inhibition: double-reciprocal plot vs ubiquinol-1
T1 sequence (P0ABJ1 25-315): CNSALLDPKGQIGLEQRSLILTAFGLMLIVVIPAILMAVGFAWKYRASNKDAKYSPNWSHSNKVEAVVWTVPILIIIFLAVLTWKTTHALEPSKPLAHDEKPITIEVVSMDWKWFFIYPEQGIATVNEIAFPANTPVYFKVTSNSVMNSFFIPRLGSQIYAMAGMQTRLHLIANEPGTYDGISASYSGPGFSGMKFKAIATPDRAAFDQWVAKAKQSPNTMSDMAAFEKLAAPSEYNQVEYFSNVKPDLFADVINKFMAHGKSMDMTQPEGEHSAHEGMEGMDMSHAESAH
T1 sequence (P0ABJ3 whole entry, further chain): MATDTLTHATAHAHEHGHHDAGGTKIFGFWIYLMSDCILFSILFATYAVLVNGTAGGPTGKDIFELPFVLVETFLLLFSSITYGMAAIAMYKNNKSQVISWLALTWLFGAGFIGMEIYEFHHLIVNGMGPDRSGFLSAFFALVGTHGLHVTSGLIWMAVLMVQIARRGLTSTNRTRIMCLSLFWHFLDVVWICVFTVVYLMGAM
T1 sequence (P0ABJ6 whole entry, further chain): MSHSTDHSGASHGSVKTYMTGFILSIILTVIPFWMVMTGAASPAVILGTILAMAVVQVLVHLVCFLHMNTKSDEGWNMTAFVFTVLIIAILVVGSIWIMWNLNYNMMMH
T1 sequence (P0ABI8 whole entry): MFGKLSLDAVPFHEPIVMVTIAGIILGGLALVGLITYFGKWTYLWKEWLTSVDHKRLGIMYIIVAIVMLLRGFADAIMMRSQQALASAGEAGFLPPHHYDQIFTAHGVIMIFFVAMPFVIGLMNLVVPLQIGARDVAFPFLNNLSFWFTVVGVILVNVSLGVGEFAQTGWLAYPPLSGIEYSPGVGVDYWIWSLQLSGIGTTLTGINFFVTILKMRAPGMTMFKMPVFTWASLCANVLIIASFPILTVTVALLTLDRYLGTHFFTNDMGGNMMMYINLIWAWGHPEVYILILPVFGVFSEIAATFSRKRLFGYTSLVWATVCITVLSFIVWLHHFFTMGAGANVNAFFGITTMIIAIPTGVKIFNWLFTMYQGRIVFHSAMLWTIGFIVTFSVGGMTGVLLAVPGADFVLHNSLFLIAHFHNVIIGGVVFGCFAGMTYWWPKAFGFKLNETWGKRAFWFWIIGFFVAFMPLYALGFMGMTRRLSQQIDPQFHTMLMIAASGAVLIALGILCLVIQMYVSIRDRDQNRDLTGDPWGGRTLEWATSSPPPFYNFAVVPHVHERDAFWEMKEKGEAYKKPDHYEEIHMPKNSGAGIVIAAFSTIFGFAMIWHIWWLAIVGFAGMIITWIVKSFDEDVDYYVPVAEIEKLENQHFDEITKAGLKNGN

wild type cytochrome bo3 [2] = molecular target: T1, wild type cytochrome bo3; test: EPR of the semiquinone formed at the QH-site; type: biochemical, E. coli; conditions: excess (5-fold) of inhibitor
Procedure, shortened: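 Continuous-wave X-band EPR of wild-type enzyme purified in dodecylmaltoside, carrying bound ubiquinone-8 at the QH site. Enzyme was incubated with a 5-fold excess of test compound, at 50 μM enzyme in one series. Sample preparation followed earlier published methods.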

[3] = molecular target: wild type cytochrome bo3 (no bound Q8) (Escherichia coli, UniProt P0ABI8); test: HQNO binding monitored by fluorescence anisotropy; set-up: species or system E. coli; conditions: read-out: Kd HQNO
Sequence of wild type cytochrome bo3 (no bound Q8) (P0ABJ3 whole entry): as the sequence (P0ABJ3 whole entry, further chain) above
Sequence of wild type cytochrome bo3 (no bound Q8) (P0ABJ1 25-315, further chain): as the sequence (P0ABJ1 25-315) above
Sequence of wild type cytochrome bo3 (no bound Q8) (P0ABI8 whole entry): as the sequence (P0ABI8 whole entry) above
Sequence of wild type cytochrome bo3 (no bound Q8) (P0ABJ6 whole entry, further chain): as the sequence (P0ABJ6 whole entry, further chain) above
Procedure, shortened: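 Quinone-free enzyme was made by diluting ≥50-fold into 50 mM K2HPO4, 0.1% Triton X-100, pH 8.3, and binding to Ni-NTA for several hours at 4 °C. It was washed into dodecylmaltoside, eluted with 100 mM imidazole and dialysed. Enzyme was titrated into pH 8.3 dodecylmaltoside buffer holding fixed 1 μM test compound. Anisotropy was read at ex 341/em 480 nm against a ligand-free control, and fit with an independent-sites model.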

cytochrome bo3 D188N [4] = molecular target: T2, cytochrome bo3 D188N (Escherichia coli, UniProt P0ABI8, D188N); test: HQNO binding monitored by fluorescence anisotropy; set-up: species or system E. coli; conditions: read-out: Kd HQNO
T2 sequence (P0ABI8 whole entry D188N): as the sequence (P0ABI8 whole entry) above, with D188N counted along it
T2 sequence (P0ABJ3 whole entry, stated change not applied, further chain): as the sequence (P0ABJ3 whole entry, further chain) above
T2 sequence (P0ABJ6 whole entry, further chain): as the sequence (P0ABJ6 whole entry, further chain) above
T2 sequence (P0ABJ1 25-315, further chain): as the sequence (P0ABJ1 25-315) above

cytochrome bo3 W^II136A [5] = molecular target: cytochrome bo3 W^II136A (Escherichia coli, UniProt P0ABI8); test: HQNO binding monitored by fluorescence anisotropy; set-up: species or system E. coli; conditions: read-out: Kd HQNO
Sequence of cytochrome bo3 W^II136A (Escherichia coli, UniProt P0ABI8) (P0ABJ6 whole entry): as the sequence (P0ABJ6 whole entry, further chain) above
Sequence of cytochrome bo3 W^II136A (Escherichia coli, UniProt P0ABI8) (P0ABJ3 whole entry, further chain): as the sequence (P0ABJ3 whole entry, further chain) above
Sequence of cytochrome bo3 W^II136A (Escherichia coli, UniProt P0ABI8) (P0ABI8 whole entry): as the sequence (P0ABI8 whole entry) above
Sequence of cytochrome bo3 W^II136A (Escherichia coli, UniProt P0ABI8) (P0ABJ1 25-315 W136A, further chain): as the sequence (P0ABJ1 25-315) above, with W112A counted along it

cytochrome bo3 H98S = cytochrome bo3 H98S (Escherichia coli, UniProt P0ABI8, H98S); test: HQNO binding monitored by fluorescence anisotropy; set-up: species or system E. coli; conditions: read-out: Kd HQNO
Sequence of cytochrome bo3 H98S (P0ABI8 whole entry H98S): as the sequence (P0ABI8 whole entry) above, with H98S counted along it
Sequence of cytochrome bo3 H98S (P0ABJ3 whole entry, further chain): as the sequence (P0ABJ3 whole entry, further chain) above
Sequence of cytochrome bo3 H98S (P0ABJ6 whole entry, further chain): as the sequence (P0ABJ6 whole entry, further chain) above
Sequence of cytochrome bo3 H98S (P0ABJ1 25-315, further chain): as the sequence (P0ABJ1 25-315) above

cytochrome bo3 R257Q [6] = molecular target: T3, cytochrome bo3 R257Q (Escherichia coli, UniProt P0ABI8, R257Q); test: HQNO binding monitored by fluorescence anisotropy; set-up: species or system E. coli; conditions: read-out: Kd HQNO
T3 sequence (P0ABJ1 25-315): as above
T3 sequence (P0ABI8 whole entry R257Q): as the sequence (P0ABI8 whole entry) above, with R257Q counted along it
T3 sequence (P0ABJ3 whole entry, further chain): as the sequence (P0ABJ3 whole entry, further chain) above
T3 sequence (P0ABJ6 whole entry, further chain): as the sequence (P0ABJ6 whole entry, further chain) above

wild type cytochrome bo3 [7] = molecular target: T1, wild type cytochrome bo3; test: HQNO binding monitored by fluorescence anisotropy; set-up: species or system E. coli; conditions: for pKd: read-out: Kd HQNO
cytochrome bo3 D188A [8] = molecular target: T4, cytochrome bo3 D188A (Escherichia coli, UniProt P0ABI8, D188A); test: HQNO binding monitored by fluorescence anisotropy; set-up: species or system E. coli; conditions: read-out: Kd HQNO
T4 sequence (P0ABI8 whole entry D188A): as the sequence (P0ABI8 whole entry) above, with D188A counted along it
T4 sequence (P0ABJ6 whole entry, further chain): as the sequence (P0ABJ6 whole entry, further chain) above
T4 sequence (P0ABJ3 whole entry, stated change not applied, further chain): as the sequence (P0ABJ3 whole entry, further chain) above
T4 sequence (P0ABJ1 25-315, further chain): as the sequence (P0ABJ1 25-315) above

cytochrome bo3 W^II136A [9] = molecular target: cytochrome bo3 W^II136A (Escherichia coli, UniProt P0ABI8+P0ABJ1, W136A); test: steady state ubiquinol-1 oxidase activity; type: biochemical, E. coli; conditions: read-out: KM UQ1H2
Sequence of cytochrome bo3 W^II136A (Escherichia coli, UniProt P0ABI8+P0ABJ1, W136A) (P0ABI8 whole entry): as the sequence (P0ABI8 whole entry) above
Sequence of cytochrome bo3 W^II136A (Escherichia coli, UniProt P0ABI8+P0ABJ1, W136A) (P0ABJ6 whole entry, further chain): as the sequence (P0ABJ6 whole entry, further chain) above
Sequence of cytochrome bo3 W^II136A (Escherichia coli, UniProt P0ABI8+P0ABJ1, W136A) (P0ABJ1 25-315 W136A): as the sequence (P0ABJ1 25-315) above, with W112A counted along it
Sequence of cytochrome bo3 W^II136A (Escherichia coli, UniProt P0ABI8+P0ABJ1, W136A) (P0ABJ3 whole entry, further chain): as the sequence (P0ABJ3 whole entry, further chain) above

cytochrome bo3 D188A [10] = molecular target: T4, cytochrome bo3 D188A; test: steady state ubiquinol-1 oxidase activity; type: biochemical, E. coli; conditions: read-out: KM UQ1H2
cytochrome bo3 D188N [11] = molecular target: T2, cytochrome bo3 D188N; test: steady state ubiquinol-1 oxidase activity; type: biochemical, E. coli; conditions: read-out: KM UQ1H2
cytochrome bo3 R257Q [12] = molecular target: T3, cytochrome bo3 R257Q; test: steady state ubiquinol-1 oxidase activity; type: biochemical, E. coli; conditions: read-out: KM UQ1H2

SMILES	pattern of inhibition (wild type cytochrome bo3 [1])	effect on formation of the semiquinone at the QH-site (EPR signal) (wild type cytochrome bo3 [2])	pKd [3]	pKd (cytochrome bo3 D188N [4])	pKd (cytochrome bo3 W^II136A [5])	pKd (cytochrome bo3 H98S)	pKd (cytochrome bo3 R257Q [6])	pKi (wild type cytochrome bo3 [1]; read-out: Ki, inhibition of ubiquinol-1 oxidase activity by HQNO, coupled assay, enzyme with ubiquinone-8 bound to the QH site)	pKd (wild type cytochrome bo3 [7]; wild type + 300 μM Q1)	pKd (wild type cytochrome bo3 [7]; wild type + 1500 μM Q1)	pKd (wild type cytochrome bo3 [7]; wild type, one equivalent of ubiquinone-8 bound, 1 μM HQNO, pH 8.3)	number of HQNO binding sites (best fit, independent sites model) (wild type cytochrome bo3 [7]; wild type with ubiquinone-8 bound)	pKd (cytochrome bo3 D188A [8])	Km (cytochrome bo3 W^II136A [9]) [µM]	Km (cytochrome bo3 D188A [10]) [µM]	Km (cytochrome bo3 D188N [11]) [µM]	Km (wild type cytochrome bo3 [1]; read-out: KM UQ1H2, wild type) [µM]	Km (cytochrome bo3 R257Q [12]) [µM]
CCCCCCCCCCc1c(C)c(=O)c2ccccc2n1O [AC1-10, aurachin C1-10]	competitive	prevents formation of the semiquinone EPR signal																
CCCCCCCc1cc(=O)c2ccccc2n1O [HQNO]	noncompetitive	prevents formation of the semiquinone	5.24	5.40	5.39	5.44	5.40	6.13	5.39	5.17	5.40	1.1 and 1	5.30					
COc1c(O)c(C)c(CC=C(C)C)c(O)c1OC [UQ1H2, ubiquinol-1]														63	56	52	53	60
